Results reported in ChEMBL document CHEMBL3425481, “Design, synthesis and anticancer activity of matrine-1H-1,2,3-triazole-chalcone conjugates” (Bioorg Med Chem Lett, 2015).
Active and inactive are the calls of the source. The calls are words filed in the database; no cut-off is given here.

Experiments:
[1] = Antiproliferative activity against mouse NIH/3T3 cells assessed as inhibition of cell proliferation incubated for 48 hrs by CCK8 assay; type: cell-based; conditions: NIH3T3, 48 h
Outline: (§1)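 Human A549 lung, Hela cervical, Bel-7402 hepatocellular and MCF-7 breast cancer cells, plus mouse embryo fibroblast NIH3T3, tested for anti-proliferative activity by CCK-8 assay. For the matrine combination tests, the chalcone and matrine were used at a 1:1 molar ratio; values given as IC50.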

A549 [2] = assay: Antitumor activity against human A549 cells xenografted in Balb/ca-nu mouse assessed as tumor growth inhibition at 10 mg/kg, iv dosed every 3 days for total of 7 dosing rounds measured on day 16 after treatment; type: functional; conditions: read-out: TGI
Outline: (§2)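 A549 xenograft in mice, dosed by tail vein injection every 3 days; vehicle saline plus 0.2% Tween 80. n = 8 per treatment group, 6 in the vehicle group. Mean ± SE.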

HeLa = assay: Antiproliferative activity against human HeLa cells assessed as inhibition of cell proliferation incubated for 48 hrs by CCK8 assay; type: functional, cell-based; outline: as §1
A549 [3] = assay: Antitumor activity against human A549 cells xenografted in Balb/ca-nu mouse assessed as tumor growth inhibition at 2.5 mg/kg, iv dosed every 3 days for total of 7 dosing rounds measured on day 18 after treatment; type: functional; conditions: read-out: TGI; outline: as §2
A549 [4] = assay: Antitumor activity against human A549 cells xenografted in Balb/ca-nu mouse assessed as tumor growth inhibition at 10 mg/kg, iv dosed every 3 days for total of 7 dosing rounds measured on day 18 after treatment; type: functional; conditions: read-out: TGI; outline: as §2
A549 [5] = assay: Antitumor activity against human A549 cells xenografted in Balb/ca-nu mouse assessed as tumor growth inhibition at 5 mg/kg, iv dosed every 3 days for total of 7 dosing rounds measured on day 20 after treatment; type: functional; conditions: read-out: TGI; outline: as §2
A549 [6] = assay: Antitumor activity against human A549 cells xenografted in Balb/ca-nu mouse assessed as tumor growth inhibition at 10 mg/kg, iv dosed every 3 days for total of 7 dosing rounds measured on day 8 after treatment; type: functional, organism-based; parameters: dose 10 mg/kg; outline: as §2
A549 [7] = assay: Antitumor activity against human A549 cells xenografted in Balb/ca-nu mouse assessed as tumor growth inhibition at 5 mg/kg, iv dosed every 3 days for total of 7 dosing rounds measured on day 18 after treatment; type: functional; conditions: read-out: TGI; outline: as §2
A549 [8] = assay: Antitumor activity against human A549 cells xenografted in Balb/ca-nu mouse assessed as tumor growth inhibition at 2.5 to 10 mg/kg, iv dosed every 3 days for total of 7 dosing rounds measured after 20 days post dose; type: functional, organism-based; outline: as §2
A549 [9] = assay: Antitumor activity against human A549 cells xenografted in Balb/ca-nu mouse assessed as tumor growth inhibition at 2.5 mg/kg, iv dosed every 3 days for total of 7 dosing rounds measured on day 14 after treatment; type: functional; conditions: read-out: TGI; outline: as §2

- IC50 (HeLa): 7.31 µM
Structure (SMILES): O=C(/C=C/c1cccc(Cl)c1)c1ccc(OCc2cn([C@H]3CC(=O)N4C[C@@H]5CCCN6CCC[C@@H]([C@H]56)[C@H]4C3)nn2)cc1O
- IC50 [1]: 39.2 µM
- inhibition in vivo at 10 mg/kg (A549 [2]): 83.7%
- inhibition in vivo at 2.5 mg/kg (A549 [3]): 38.8%
- inhibition in vivo at 10 mg/kg (A549 [4]): 86.9%
- inhibition in vivo at 5 mg/kg (A549 [5]): 64.8%
- TGI (A549 [6]): Active
- inhibition in vivo at 5 mg/kg (A549 [7]): 60.5%
- TGI (A549 [8]): Dose-dependent effect
- inhibition in vivo at 2.5 mg/kg (A549 [9]): 23.3%
